{"source": "the array DNA melting data of Ke et al. (doi:10.1101/2024.01.08.574731)", "key": {"[1]": {"experiment": "melting temperature; fluorescence melt of hairpins on a sequencing array, two-state fit, raised by 9.35 °C to match UV melts", "conditions": "sodium 0.088 M", "procedure,_shortened": "(§1)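 Cy3 signals were normalised both to pre-quench Cy3 and to control constructs. They came from library hairpins carrying annealed Cy3 and quencher oligos on a sequenced MiSeq flow cell, imaged in 50 mM Na-HEPES pH 8.0, 25 mM NaCl, in 2.5 °C steps up to 60 °C. Bootstrapped two-state fits gave melting temperature and folding enthalpy, and four replicates were combined by inverse variance. Fitted temperatures were then raised by 9.35 °C to match UV melts.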"}, "[2]": {"experiment": "folding enthalpy; higher = less favourable; fluorescence melt of hairpins on a sequencing array, two-state fit", "conditions": "sodium 0.088 M", "procedure,_shortened": "as §1"}}}
{"sequence": "CGGCGCGGAAACGCACCG (((.(((....))).)))", "values": [{"measurement": "Tm", "setting": "[1]", "value": 67.4, "unit": "°C"}, {"measurement": "folding enthalpy", "setting": "[2]", "value": -123, "unit": "kJ/mol"}]}
{"sequence": "GAAGGGGGAAACCTCTTC ((((.((....)).))))", "values": [{"measurement": "Tm", "setting": "[1]", "value": 43.1, "unit": "°C"}, {"measurement": "folding enthalpy", "setting": "[2]", "value": -116, "unit": "kJ/mol"}]}
{"sequence": "GTCACAACGAAAGTTGAC (((..(((....))))))", "values": [{"measurement": "Tm", "setting": "[1]", "value": 33.2, "unit": "°C"}, {"measurement": "folding enthalpy", "setting": "[2]", "value": -48.9, "unit": "kJ/mol"}]}
{"sequence": "GTTCACGAAAGTGCAAC ((((((....))).)))", "values": [{"measurement": "Tm", "setting": "[1]", "value": 37.8, "unit": "°C"}, {"measurement": "folding enthalpy", "setting": "[2]", "value": -70.1, "unit": "kJ/mol"}]}
{"sequence": "GCCACGCGAAAGCGGAGC ((..(((....)))..))", "values": [{"measurement": "Tm", "setting": "[1]", "value": 54.4, "unit": "°C"}, {"measurement": "folding enthalpy", "setting": "[2]", "value": -71.3, "unit": "kJ/mol"}]}
{"sequence": "GTTTCCGAAAGGAAAAC ((((((....))).)))", "values": [{"measurement": "Tm", "setting": "[1]", "value": 45.1, "unit": "°C"}, {"measurement": "folding enthalpy", "setting": "[2]", "value": -67.4, "unit": "kJ/mol"}]}
{"sequence": "GGGCACGAAAGTGGTCCC ((((((....)))..)))", "values": [{"measurement": "Tm", "setting": "[1]", "value": 52.5, "unit": "°C"}, {"measurement": "folding enthalpy", "setting": "[2]", "value": -73.3, "unit": "kJ/mol"}]}
{"sequence": "GCTGGACGAAAGTCTAGC (((.(((....))).)))", "values": [{"measurement": "Tm", "setting": "[1]", "value": 62.4, "unit": "°C"}, {"measurement": "folding enthalpy", "setting": "[2]", "value": -164, "unit": "kJ/mol"}]}
{"sequence": "GAGACAGGAAACTGTCTC (((((((....)))))))", "values": [{"measurement": "Tm", "setting": "[1]", "value": 60.1, "unit": "°C"}, {"measurement": "folding enthalpy", "setting": "[2]", "value": -208, "unit": "kJ/mol"}]}
{"sequence": "GGCTTGAAAAAGCC (((((....)))))", "values": [{"measurement": "Tm", "setting": "[1]", "value": 59.6, "unit": "°C"}, {"measurement": "folding enthalpy", "setting": "[2]", "value": -131, "unit": "kJ/mol"}]}
{"sequence": "GGACGACGAAAGTCTCC (((.(((....))))))", "values": [{"measurement": "Tm", "setting": "[1]", "value": 47, "unit": "°C"}, {"measurement": "folding enthalpy", "setting": "[2]", "value": -113, "unit": "kJ/mol"}]}
{"sequence": "GCCAGGCGAAAGCCATGC ((..(((....)))..))", "values": [{"measurement": "Tm", "setting": "[1]", "value": 42.3, "unit": "°C"}, {"measurement": "folding enthalpy", "setting": "[2]", "value": -57.1, "unit": "kJ/mol"}]}
{"sequence": "GAATGCCGAAAGGCGTTC (((.(((....))).)))", "values": [{"measurement": "Tm", "setting": "[1]", "value": 61.6, "unit": "°C"}, {"measurement": "folding enthalpy", "setting": "[2]", "value": -116, "unit": "kJ/mol"}]}
{"sequence": "GCTAGCGAAAGCTAGAGC ((((((....)))..)))", "values": [{"measurement": "Tm", "setting": "[1]", "value": 55, "unit": "°C"}, {"measurement": "folding enthalpy", "setting": "[2]", "value": -55.4, "unit": "kJ/mol"}]}
{"sequence": "GCGATGCGAAAGCGCCGC (((..((....))..)))", "values": [{"measurement": "Tm", "setting": "[1]", "value": 62.1, "unit": "°C"}, {"measurement": "folding enthalpy", "setting": "[2]", "value": -128, "unit": "kJ/mol"}]}
{"sequence": "GTGACTGAAAAGTCAC ((((((....))))))", "values": [{"measurement": "Tm", "setting": "[1]", "value": 61, "unit": "°C"}, {"measurement": "folding enthalpy", "setting": "[2]", "value": -157, "unit": "kJ/mol"}]}
{"sequence": "GATCCATCATTGGATC ((((((....))))))", "values": [{"measurement": "Tm", "setting": "[1]", "value": 51.4, "unit": "°C"}, {"measurement": "folding enthalpy", "setting": "[2]", "value": -150, "unit": "kJ/mol"}]}
{"sequence": "GACCACGAAAGTGATGTC ((((((....)))..)))", "values": [{"measurement": "Tm", "setting": "[1]", "value": 38.3, "unit": "°C"}, {"measurement": "folding enthalpy", "setting": "[2]", "value": -73.6, "unit": "kJ/mol"}]}
{"sequence": "GATCGCAGGAGCGATC ((((((....))))))", "values": [{"measurement": "Tm", "setting": "[1]", "value": 68.3, "unit": "°C"}, {"measurement": "folding enthalpy", "setting": "[2]", "value": -111, "unit": "kJ/mol"}]}
{"sequence": "CGCTTTCGGAAACGAGCG (((..(((....))))))", "values": [{"measurement": "Tm", "setting": "[1]", "value": 36.1, "unit": "°C"}, {"measurement": "folding enthalpy", "setting": "[2]", "value": -104, "unit": "kJ/mol"}]}
{"sequence": "GAACACGAAAGTGACTTC ((((((....)))..)))", "values": [{"measurement": "Tm", "setting": "[1]", "value": 35.4, "unit": "°C"}, {"measurement": "folding enthalpy", "setting": "[2]", "value": -86.9, "unit": "kJ/mol"}]}
{"sequence": "GTGCGACGAAAGTCACAC (((.(((....))).)))", "values": [{"measurement": "Tm", "setting": "[1]", "value": 54.3, "unit": "°C"}, {"measurement": "folding enthalpy", "setting": "[2]", "value": -184, "unit": "kJ/mol"}]}
{"sequence": "GCTCCCGGAAACGGGAAC (.(((((....))))).)", "values": [{"measurement": "Tm", "setting": "[1]", "value": 43, "unit": "°C"}, {"measurement": "folding enthalpy", "setting": "[2]", "value": -62.6, "unit": "kJ/mol"}]}
